# Assay results taken from publication PMC4284021 (The Journal of Pharmacy and Pharmacology, 2014).
# Values joined by “and” are separate entries in the source; they are usually repeats but may differ in a detail not shown here. Equal entries are not always repeated. “Also recorded” adds a separate entry of the source. Marks after values point to notes of the source that are not given here.
# Legend:
# [1] = target: T1, cholesteryl ester transfer protein (CETP) activity (Homo sapiens, UniProt P11597); assay: Serum CETP activity by fluorometric assay in healthy subjects; type: in vivo; conditions: for CETP activity: Mean % change from baseline (90% CI) / CETP activity: Mean % change vs placebo (90 % CI): trough (predose) day 14
# T1 sequence (P11597 18-493): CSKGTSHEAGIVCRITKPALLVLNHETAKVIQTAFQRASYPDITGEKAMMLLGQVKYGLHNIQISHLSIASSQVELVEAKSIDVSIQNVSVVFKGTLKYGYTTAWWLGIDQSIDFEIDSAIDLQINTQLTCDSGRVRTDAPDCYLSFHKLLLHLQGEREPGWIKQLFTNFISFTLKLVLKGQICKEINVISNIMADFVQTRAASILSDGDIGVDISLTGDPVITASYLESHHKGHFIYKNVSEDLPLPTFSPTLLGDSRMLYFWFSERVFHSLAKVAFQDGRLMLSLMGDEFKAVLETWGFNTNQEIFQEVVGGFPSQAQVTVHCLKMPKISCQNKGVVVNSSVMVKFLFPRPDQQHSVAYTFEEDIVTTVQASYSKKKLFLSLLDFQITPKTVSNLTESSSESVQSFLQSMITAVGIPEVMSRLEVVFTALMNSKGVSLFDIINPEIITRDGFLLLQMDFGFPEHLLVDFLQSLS
# Method in brief: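 Serum was sampled at the pharmacokinetic time points, including pre-dose troughs, after once-daily oral dosing (10–600 mg) or placebo. CETP activity was measured by fluorometric assay and expressed as the maximum test-compound-inhibitable activity. Change from baseline was analysed with an Emax dose model (Hill coefficient 1, baseline covariate).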
# CETP mass = assay: Serum CETP mass by sandwich ELISA in healthy subjects; type: in vivo, human; conditions: for CETP mass: Mean % change from baseline (90% CI) / CETP mass: Mean % change vs placebo (90 % CI): trough (predose) day 14
# Method in brief: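 CETP mass was measured in serum by sandwich ELISA. Samples were taken at baseline and on Days 2, 7 and 14 of once-daily oral dosing (10–600 mg) or placebo.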
# [2] = system: HDL-C, LDL-C, total cholesterol, triglycerides; assay: Lipid analyses; type: in vivo, human; conditions: for HDL-C: Mean % change from baseline (90% CI) / HDL-C: Mean % change vs placebo (90 % CI) / LDL-C: Mean % change from baseline (90% CI) / LDL-C: Mean % change vs placebo (90 % CI) / Total cholesterol: Mean % change from baseline (90% CI) / Total cholesterol: Mean % change vs placebo (90 % CI) / Triglycerides: Mean % change from baseline (90% CI) / Triglycerides: Mean % change vs placebo (90 % CI): day 14
# Method in brief: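 Placebo-controlled once-daily oral capsules (10–600 mg) with a low-fat meal for 14–15 days. Total cholesterol and triglycerides were measured by enzymatic methods. HDL-C was measured after dextran sulfate precipitation and centrifugation of LDL/VLDL. LDL-C was measured by a direct assay. Change from baseline was taken to Day 14 and to 2 weeks after the last dose. Emax models (Hill coefficient 1, baseline covariate) were used for HDL-C/LDL-C; linear models for total cholesterol and triglycerides.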
# healthy subjects = assay: 24-h ambulatory blood pressure monitoring; type: in vivo, human; conditions: for effect on 24-h ambulatory systolic or diastolic blood pressure: 600 mg compared with placebo
# Method in brief: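 Double-blind crossover cohort (n = 15): placebo or 600 mg/day oral test compound for 14 days, then the other treatment after a 21-day washout. Subjects wore the ambulatory monitor about 12 h before Day 1 baseline. On Day 14, dosing came about 1 h after monitoring began. Readings every 20 min by day, every 30 min at night. The first hour was excluded. Value is mean SBP/DBP over the 24 h after dosing.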
# dyslipidemic patients = conditions: cited from earlier work
# healthy volunteers = conditions: doses of up to 1200 mg for 10 days; cited from earlier work
# [3] = 600 mg, 24-h ABPM, Day 1 (baseline), mean (90% CI)
# [4] = 600 mg/day for 14 days, 24-h ABPM
# [5] = 600 mg/day for 14 days, 24-h ABPM, (90% CI)
# [6] = 600 mg/day, 24-h ABPM, Day 14, mean (90% CI)
# [7] = Phase 2, nearly 400 dyslipidemic patients
structure (smiles),measurement,setting,value
Cc1cc(C)c2c(c1)[C@@H](N(Cc1cc(C(F)(F)F)cc(C(F)(F)F)c1)c1nnn(C)n1)CCCN2C[C@H]1CC[C@H](C(=O)O)CC1 [evacetrapib],CETP activity: Mean % change from baseline (90% CI),[1]; 10 mg/day,"−14.60 (−22.33, −6.87) %"
same,CETP activity: Mean % change vs placebo (90 % CI),[1]; 10 mg/day,"−16.08 (−23.23, −8.94) ^*** %"
same,trough inhibition of CETP activity,[1]; 100 mg,65%
same,CETP activity: Mean % change from baseline (90% CI),[1]; 100 mg/day,"−64.54 (−73.08, −56.00) %"
same,CETP activity: Mean % change vs placebo (90 % CI),[1]; 100 mg/day,"−66.02 (−78.93, −53.11) ^*** %"
same,trough inhibition of CETP activity,[1]; 300 mg,84%
same,CETP activity: Mean % change from baseline (90% CI),[1]; 300 mg/day,"−84.26 (−91.34, −77.18) %"
same,CETP activity: Mean % change vs placebo (90 % CI),[1]; 300 mg/day,"−85.74 (−97.43, −74.05) ^*** %"
same,trough inhibition of CETP activity,[1]; 600 mg,91% and 91.2%
same,inhibition of CETP activity compared with placebo,"[1]; 600 mg, after multiple doses",93%
same,CETP activity: Mean % change from baseline (90% CI),[1]; 600 mg/day,"−91.18 (−99.71, −82.66) %"
same,CETP activity: Mean % change vs placebo (90 % CI),[1]; 600 mg/day,"−92.66 (−104.92, −80.41) ^*** %"
same,CETP activity after 2-week (336 h) washout,[1]; each dose group,returned to levels at or near baseline; also recorded: returned to baseline levels
same,CETP mass: Mean % change from baseline (90% CI),CETP mass; 10 mg/day,"20.18 (9.92, 30.45) %"
same,CETP mass: Mean % change vs placebo (90 % CI),CETP mass; 10 mg/day,"20.58 (11.28, 29.88) ^*** %"
same,CETP mass: Mean % change from baseline (90% CI),CETP mass; 100 mg/day,"95.77 (82.14, 109.41) %"
same,CETP mass: Mean % change vs placebo (90 % CI),CETP mass; 100 mg/day,"96.17 (76.37, 115.97) ^*** %"
same,CETP mass: Mean % change from baseline (90% CI),CETP mass; 300 mg/day,"131.72 (122.10, 141.34) %"
same,CETP mass: Mean % change vs placebo (90 % CI),CETP mass; 300 mg/day,"132.12 (115.85, 148.38) ^*** %"
same,CETP mass: Mean % change from baseline (90% CI),CETP mass; 600 mg/day,"145.34 (133.29, 157.39) %"
same,CETP mass: Mean % change vs placebo (90 % CI),CETP mass; 600 mg/day,"145.73 (128.99, 162.48) ^*** %"
same,CETP mass approximately 2 weeks after the last dose,"CETP mass; human, in vivo",returned to levels at or near baseline; also recorded: returned to baseline
same,HDL-C: Mean % change from baseline (90% CI),[2]; 10 mg/day,"11.69 (4.39, 18.99) %"
same,HDL-C: Mean % change vs placebo (90 % CI),[2]; 10 mg/day,"18.02 (9.76, 26.28) ^*** %"
same,LDL-C: Mean % change from baseline (90% CI),[2]; 10 mg/day,"−11.94 (−18.31, −5.57) %"
same,LDL-C: Mean % change vs placebo (90 % CI),[2]; 10 mg/day,"−13.59 (−21.83, −5.35) ^** %"
same,Total cholesterol: Mean % change from baseline (90% CI),[2]; 10 mg/day,"−4.92 (−15.93, 6.10) %"
same,Total cholesterol: Mean % change vs placebo (90 % CI),[2]; 10 mg/day,"−4.26 (−17.58, 9.06) %"
same,Triglycerides: Mean % change from baseline (90% CI),[2]; 10 mg/day,"−12.92 (−26.89, 1.06) %"
same,Triglycerides: Mean % change vs placebo (90 % CI),[2]; 10 mg/day,"5.51 (−11.39, 22.40) %"
same,HDL-C: Mean % change from baseline (90% CI),[2]; 100 mg/day,"59.28 (51.54, 67.02) %"
same,HDL-C: Mean % change vs placebo (90 % CI),[2]; 100 mg/day,"65.61 (53.34, 77.88) ^*** %"
same,LDL-C: Mean % change from baseline (90% CI),[2]; 100 mg/day,"−24.47 (−27.68, −21.26) %"
same,LDL-C: Mean % change vs placebo (90 % CI),[2]; 100 mg/day,"−26.13 (−32.39, −19.86) ^*** %"
same,Total cholesterol: Mean % change from baseline (90% CI),[2]; 100 mg/day,"6.83 (−4.18, 17.85) %"
same,Total cholesterol: Mean % change vs placebo (90 % CI),[2]; 100 mg/day,"7.49 (−5.83, 20.81) %"
same,Triglycerides: Mean % change from baseline (90% CI),[2]; 100 mg/day,"−3.75 (−17.73, 10.23) %"
same,Triglycerides: Mean % change vs placebo (90 % CI),[2]; 100 mg/day,"14.67 (−2.22, 31.57) %"
same,HDL-C: Mean % change from baseline (90% CI),[2]; 300 mg/day,"75.22 (68.87, 81.58) %"
same,HDL-C: Mean % change vs placebo (90 % CI),[2]; 300 mg/day,"81.56 (70.90, 92.22) ^*** %"
same,LDL-C: Mean % change from baseline (90% CI),[2]; 300 mg/day,"−26.39 (−29.92, −22.85) %"
same,LDL-C: Mean % change vs placebo (90 % CI),[2]; 300 mg/day,"−28.04 (−34.18, −21.90) ^*** %"
same,Total cholesterol: Mean % change from baseline (90% CI),[2]; 300 mg/day,"15.60 (3.53, 27.67) %"
same,Total cholesterol: Mean % change vs placebo (90 % CI),[2]; 300 mg/day,"16.25 (2.05, 30.46) %"
same,Triglycerides: Mean % change from baseline (90% CI),[2]; 300 mg/day,"−2.10 (−17.41, 13.21) %"
same,Triglycerides: Mean % change vs placebo (90 % CI),[2]; 300 mg/day,"16.32 (−1.69, 34.34) %"
same,decrease in LDL-C,"[2]; 600 mg, Day 14, relative to placebo",29%
same,HDL-C: Mean % change from baseline (90% CI),[2]; 600 mg/day,"80.50 (73.05, 87.95) %"
same,HDL-C: Mean % change vs placebo (90 % CI),[2]; 600 mg/day,"87% and 86.83 (75.96, 97.71) ^*** %"
same,LDL-C: Mean % change from baseline (90% CI),[2]; 600 mg/day,"−26.91 (−30.71, −23.11) %"
same,LDL-C: Mean % change vs placebo (90 % CI),[2]; 600 mg/day,"−28.56 (−34.76, −22.37) ^*** %"
same,Total cholesterol: Mean % change from baseline (90% CI),[2]; 600 mg/day,"15.48 (7.85, 23.11) %"
same,Total cholesterol: Mean % change vs placebo (90 % CI),[2]; 600 mg/day,"16.13 (5.44, 26.82) ^* %"
same,Triglycerides: Mean % change from baseline (90% CI),[2]; 600 mg/day,"−22.08 (−31.76, −12.40) %"
same,Triglycerides: Mean % change vs placebo (90 % CI),[2]; 600 mg/day,"−3.66 (−17.22, 9.91) %"
same,changes in triglycerides,"[2]; 10–600 mg, Day 14",no statistically significant changes
same,HDL-C change (SD) from baseline to 2 weeks after the last dose,[2]; 600-mg dose group,7.3%
same,LDL-C change (SD) from baseline to 2 weeks after the last dose,[2]; 600-mg dose group,−2.6%
same,HDL-C and LDL-C after 2-week washout,[2]; all dose groups,returned to levels at or near baseline
same,effect on 24-h ambulatory systolic or diastolic blood pressure,healthy subjects,No significant differences
same,effect on 24-h ambulatory systolic or diastolic blood pressure,healthy subjects; listed as Evacetrapib,did not produce any significant effect
same,correlation between exposure and blood pressure (Spearman's rank correlation coefficient),"healthy subjects; 600 mg crossover cohort, P = 0.964",0.00954
same,"Diastolic blood pressure, Day 1 mean",healthy subjects; [3],"68.27 (64.82, 71.72) mmHg"
same,"Systolic blood pressure, Day 1 mean",healthy subjects; [3],"112.16 (109.12, 115.19) mmHg"
same,"Diastolic blood pressure, Difference (comparison with placebo)",healthy subjects; [4],−2.28 mmHg
same,"Systolic blood pressure, Difference (comparison with placebo)",healthy subjects; [4],−1.96 mmHg
same,"Diastolic blood pressure, LS mean change",healthy subjects; [5],"0.60 (−1.45, 2.65) mmHg"
same,"Systolic blood pressure, LS mean change",healthy subjects; [5],"−0.27 (−2.64, 2.11) mmHg"
same,"Diastolic blood pressure, Day 14 mean",healthy subjects; [6],"73.72 (70.26, 77.18) mmHg"
same,"Systolic blood pressure, Day 14 mean",healthy subjects; [6],"118.28 (113.78, 122.77) mmHg"
same,tolerability,"dyslipidemic patients; 12 weeks, daily doses up to 500 mg monotherapy or 100 mg with a statin",well tolerated
same,decrease in LDL-C,dyslipidemic patients; [7],up to 36%
same,increase in HDL-C levels,dyslipidemic patients; [7],up to 129%
same,effects on blood pressure or mineralocorticoid activity,dyslipidemic patients; Phase 2,without having effects
same,QT interval prolongation,healthy volunteers,no evidence of QT interval prolongation
same,tolerability,healthy volunteers,well tolerated
